In ChEMBL document CHEMBL1122046, “Quaternary heterocyclylamino beta-lactams: a generic alternative to the classical acylamino side chain” (1982) one finds MIC data, which are given here for eight compounds.

Format in all cases: functional
One experiment deals with Shigella. Description: Minimum inhibitory concentration against aerobic organism Shigella species strain 2880. The essentials: (§1)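 Agar-dilution MIC in µg/mL against aerobic bacterial strains on tryptocase soy agar, with inoculum applied as spots. Most series used 10^5 cfu per spot, and a later series used 10^4 cfu per spot. In some tables, footnoted strains were instead tested on Mueller-Hinton or nutrient agar. β-Lactamase-producing strains are flagged.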

A further experiment has as its system Enterobacter cloacae. Description: Minimum inhibitory concentration against aerobic organism Enterobacter cloacae strain 2646. A digest of the protocol:
as §1

The test system of the next experiment is Streptococcus pyogenes. Description: Minimum inhibitory concentration against aerobic organism Streptococcus pyogenes strain 3124. The essentials: as §1
Another experiment concerns Proteus mirabilis. Description: Minimum inhibitory concentration against aerobic organism Proteus mirabilis strain 2830. A digest of the protocol: as §1
For another experiment, the system named is Enterococcus faecalis. Description: Minimum inhibitory concentration against aerobic organism Streptococcus faecalis strain 2864. The essentials: as §1
The next experiment relates to Escherichia coli. Description: MIC against aerobic organism Escherichia coli strain 2891. A digest of the protocol:
as §1

Experiment [1] can be described thus: Minimum inhibitory concentration against aerobic organism Salmonella schottmuelleri strain 2837. A digest of the protocol: as §1
A further experiment deals with Serratia marcescens. Description: Minimum inhibitory concentration against aerobic organism Serratia marcescens strain 2852. The essentials: as §1
The next experiment deals with Klebsiella pneumoniae. Description: Minimum inhibitory concentration against aerobic organism Klebsiella pneumoniae strain 2882. A digest of the protocol: as §1
In another experiment the test system is Staphylococcus aureus. Description: Minimum inhibitory concentration against aerobic organism Staphylococcus aureus strain 2868. Particulars: Staphylococcus aureus; read-out: MIC. The essentials:
as §1

The test system of the next experiment is Pseudomonas aeruginosa. Description: Minimum inhibitory concentration against aerobic organism Pseudomonas aeruginosa strain 2835. The essentials: as §1
For another experiment, the system named is Proteus vulgaris. Description: Minimum inhibitory concentration against aerobic organism Proteus vulgaris strain 2829. The essentials:
as §1

A further experiment deals with Morganella morganii. Description: Minimum inhibitory concentration against aerobic organism Morganella morganii strain 2833. The essentials: as §1
For a further experiment, the system named is Klebsiella aerogenes. Description: Minimum inhibitory concentration against aerobic organism Enterobacter aerogenes strain 2906. The essentials: as §1
Where [2] appears, read: Enterobacter cloacae, read-out: MIC.
Where [3] appears, read: Streptococcus pyogenes, read-out: MIC.
The mark [4] stands for this setting: Proteus mirabilis, read-out: MIC.
Where [5] appears, read: Escherichia coli, read-out: MIC.
[6] abbreviates: Serratia marcescens, read-out: MIC.
Where [7] appears, read: Klebsiella pneumoniae, read-out: MIC.
Setting [8] is: Proteus vulgaris, read-out: MIC.
[9] abbreviates: Morganella morganii, read-out: MIC.
The mark [10] stands for this setting: Klebsiella aerogenes, read-out: MIC.

The structures appear in SMILES notation. ≈ marks a conversion by molar mass, not a printed value.

One may read the MIC as the lowest concentration found to suppress growth. On to `Cn1nnnc1SCC1=C(C(=O)[O-])N2C(=O)[C@@H](Nc3cc[n+](C)cc3)[C@H]2SC1` (stereo in doubt; 15b), for which the MIC with Shigella is above 128 µg/mL; against Enterobacter cloacae, above 128 µg/mL; in the experiment with Streptococcus pyogenes, 32 µg/mL (≈ 76.3 µM); against Proteus mirabilis, above 128 µg/mL; with Enterococcus faecalis, above 128 µg/mL; against Escherichia coli it was above 128 µg/mL. Moreover, the MIC was above 128 µg/mL in [1]; 64 µg/mL (≈ 153 µM) against Serratia marcescens; 64 µg/mL (≈ 153 µM) with Klebsiella pneumoniae; above 128 µg/mL in the experiment on Staphylococcus aureus; above 128 µg/mL in the experiment on Pseudomonas aeruginosa; 4 µg/mL (≈ 9.54 µM) with Proteus vulgaris. Also, the figures for the minimum inhibitory concentration (MIC) in the experiment on Morganella morganii and in the experiment on Klebsiella aerogenes were above 128 µg/mL and 16 µg/mL (≈ 38.1 µM), respectively.
As for `Cn1nnnc1SCC1=C(C(=O)[O-])N2C(=O)[C@@H](Nc3cc[n+](CC(=O)[O-])cc3)[C@H]2SC1.[Na+]`, the minimum inhibitory concentration (MIC) is 2 µg/mL in the experiment on Shigella (Shigella, read-out: MIC); 64 µg/mL in the experiment on Enterobacter cloacae (setting [2]); 2 µg/mL in the experiment with Streptococcus pyogenes (setting [3]); 64 µg/mL with Proteus mirabilis (setting [4]); above 128 µg/mL with Enterococcus faecalis; 4 µg/mL with Escherichia coli (setting [5]). Also, the minimal inhibitory concentration (MIC) in experiment [1] (Salmonella, read-out: MIC) is 4 µg/mL; with Serratia marcescens (setting [6]) it was above 128 µg/mL; in the experiment on Klebsiella pneumoniae (setting [7]), 8 µg/mL; in the experiment with Staphylococcus aureus it was 32 µg/mL; in the experiment on Pseudomonas aeruginosa it was above 128 µg/mL; in the experiment on Proteus vulgaris (setting [8]), 1 µg/mL. Also, the MIC with Morganella morganii (setting [9]) is above 128 µg/mL; in the experiment with Klebsiella aerogenes (setting [10]), 32 µg/mL.
For `CC(=O)OCC1=C(C(=O)[O-])N2C(=O)[C@@H](Nc3cc[n+](COCC(Cl)(Cl)Cl)cc3)[C@H]2SC1`, the MIC with Shigella (Shigella, read-out: MIC) is below 0.06 µg/mL; with Enterobacter cloacae (setting [2]), 0.125 µg/mL (≈ 0.245 µM); with Proteus mirabilis (setting [4]), above 128 µg/mL; in the experiment on Enterococcus faecalis, 128 µg/mL (≈ 251 µM); in the experiment with Escherichia coli (setting [5]) it was below 0.06 µg/mL; in experiment [1] (Salmonella, read-out: MIC) it was below 0.06 µg/mL. Also, the MIC with Serratia marcescens (setting [6]) was above 128 µg/mL; with Klebsiella pneumoniae (setting [7]), below 0.06 µg/mL; with Staphylococcus aureus it was 8 µg/mL (≈ 15.7 µM); against Pseudomonas aeruginosa it was above 128 µg/mL; in the experiment on Proteus vulgaris (setting [8]), 32 µg/mL (≈ 62.6 µM); with Morganella morganii (setting [9]), above 128 µg/mL. Besides, in the experiment with Klebsiella aerogenes (setting [10]), the minimal inhibitory concentration (MIC) was 32 µg/mL (≈ 62.6 µM).
With `Cc1ccccc1-[n+]1ccc(N[C@@H]2C(=O)N3C(C(=O)[O-])=C(CSc4nnnn4C)CS[C@H]23)cc1`, the minimum inhibitory concentration (MIC) with Shigella (Shigella, read-out: MIC) was 1 µg/mL (≈ 2.02 µM); in the experiment on Enterobacter cloacae (setting [2]), above 128 µg/mL; with Streptococcus pyogenes (setting [3]), 0.25 µg/mL (≈ 0.504 µM); in the experiment with Proteus mirabilis (setting [4]) it was above 128 µg/mL; with Enterococcus faecalis, above 128 µg/mL; with Escherichia coli (setting [5]), 2 µg/mL (≈ 4.04 µM). For the same compound, the MIC was 2 µg/mL (≈ 4.04 µM) in experiment [1] (Salmonella, read-out: MIC); above 128 µg/mL with Serratia marcescens (setting [6]); 128 µg/mL (≈ 258 µM) with Klebsiella pneumoniae (setting [7]); 32 µg/mL (≈ 64.6 µM) with Staphylococcus aureus; above 128 µg/mL in the experiment with Pseudomonas aeruginosa; 2 µg/mL (≈ 4.04 µM) in the experiment on Proteus vulgaris (setting [8]). In addition, the MIC with Morganella morganii (setting [9]) and in the experiment with Klebsiella aerogenes (setting [10]) was above 128 µg/mL in each case.
In the case of `COc1ccc(C[n+]2ccc(N[C@@H]3C(=O)N4C(C(=O)[O-])=C(CSc5nnnn5C)CS[C@H]34)cc2)cc1OC`, the MIC with Shigella (Shigella, read-out: MIC) is 0.25 µg/mL (≈ 0.45 µM); with Enterobacter cloacae (setting [2]), 64 µg/mL (≈ 115 µM); in the experiment with Streptococcus pyogenes (setting [3]), 0.125 µg/mL (≈ 0.225 µM); in the experiment with Proteus mirabilis (setting [4]) it was above 64 µg/mL; with Enterococcus faecalis, above 64 µg/mL; with Escherichia coli (setting [5]), 0.5 µg/mL (≈ 0.9 µM). The MIC in [1] (Salmonella, read-out: MIC) is 0.5 µg/mL (≈ 0.9 µM); in the experiment with Serratia marcescens (setting [6]), 64 µg/mL (≈ 115 µM); in the experiment with Klebsiella pneumoniae (setting [7]), 0.5 µg/mL (≈ 0.9 µM); with Staphylococcus aureus, 8 µg/mL (≈ 14.4 µM); in the experiment with Pseudomonas aeruginosa, above 64 µg/mL; in the experiment with Proteus vulgaris (setting [8]), 0.25 µg/mL (≈ 0.45 µM). Besides, the values for the MIC with Morganella morganii (setting [9]) and in the experiment with Klebsiella aerogenes (setting [10]) were 32 µg/mL (≈ 57.6 µM) and 8 µg/mL (≈ 14.4 µM), respectively.
As to `Cn1nnnc1SCC1=C(C(=O)[O-])N2C(=O)[C@@H](Nc3cc[n+](COCc4ccccc4)cc3)[C@H]2SC1`, the minimum inhibitory concentration (MIC) was 1 µg/mL (≈ 1.9 µM) with Shigella (Shigella, read-out: MIC); 16 µg/mL (≈ 30.4 µM) with Enterobacter cloacae (setting [2]); above 128 µg/mL in the experiment with Proteus mirabilis (setting [4]); above 128 µg/mL against Enterococcus faecalis; 1 µg/mL (≈ 1.9 µM) in the experiment on Escherichia coli (setting [5]); 1 µg/mL (≈ 1.9 µM) in experiment [1] (Salmonella, read-out: MIC). For the same compound, the MIC is above 128 µg/mL in the experiment on Serratia marcescens (setting [6]); 2 µg/mL (≈ 3.81 µM) in the experiment on Klebsiella pneumoniae (setting [7]); 16 µg/mL (≈ 30.4 µM) with Staphylococcus aureus; above 128 µg/mL with Pseudomonas aeruginosa; 128 µg/mL (≈ 244 µM) with Proteus vulgaris (setting [8]); above 128 µg/mL in the experiment with Morganella morganii (setting [9]). In addition, in the experiment with Klebsiella aerogenes (setting [10]), the MIC was found to be 128 µg/mL (≈ 244 µM).
Consider `C[n+]1ccccc1NC(C(=O)NC1C(=O)N2C1SC(C)(C)[C@@H]2C(=O)[O-])c1ccccc1` (some centres undefined), for which the minimum inhibitory concentration (MIC) in the experiment on Shigella (Shigella, read-out: MIC) is 25 µg/mL (≈ 56.8 µM); with Enterobacter cloacae (setting [2]), above 100 µg/mL; in the experiment on Streptococcus pyogenes (setting [3]) it was below 0.39 µg/mL; with Enterococcus faecalis it was 12.5 µg/mL (≈ 28.4 µM); with Escherichia coli (setting [5]), above 100 µg/mL; in experiment [1] (Salmonella, read-out: MIC), 12.5 µg/mL (≈ 28.4 µM). Also, the MIC in the experiment on Klebsiella pneumoniae (setting [7]) is above 100 µg/mL; in the experiment on Staphylococcus aureus, 3.12 µg/mL (≈ 7.08 µM).
As for `Cn1nnnc1SCC1=C(C(=O)[O-])N2C(=O)[C@@H](Nc3cc[n+](Cc4ccco4)cc3)[C@H]2SC1`, the MIC amounted to 0.0075 µg/mL (≈ 0.0154 µM) in the experiment with Shigella (Shigella, read-out: MIC); 8 µg/mL (≈ 16.5 µM) in the experiment with Enterobacter cloacae (setting [2]); 0.03 µg/mL (≈ 0.0618 µM) in the experiment on Streptococcus pyogenes (setting [3]); 16 µg/mL (≈ 33 µM) in the experiment with Proteus mirabilis (setting [4]); 128 µg/mL (≈ 264 µM) with Enterococcus faecalis; 0.06 µg/mL (≈ 0.124 µM) in the experiment on Escherichia coli (setting [5]). For the same compound, the MIC was 0.0075 µg/mL (≈ 0.0154 µM) in experiment [1] (Salmonella, read-out: MIC); 128 µg/mL (≈ 264 µM) in the experiment with Serratia marcescens (setting [6]); 0.06 µg/mL (≈ 0.124 µM) in the experiment on Klebsiella pneumoniae (setting [7]); 2 µg/mL (≈ 4.12 µM) with Staphylococcus aureus; 128 µg/mL (≈ 264 µM) against Pseudomonas aeruginosa; below 0.25 µg/mL in the experiment with Proteus vulgaris (setting [8]). Further, the values for the MIC in the experiment on Morganella morganii (setting [9]) and with Klebsiella aerogenes (setting [10]) were above 128 µg/mL and 8 µg/mL (≈ 16.5 µM), respectively.
